Activity calls are given as the source filed them. The rule behind the calls is not given here.
Assays:
[1] = system: Colletotrichum gloeosporioides; experiment: Antifungal activity against Colletotrichum gloeosporioides assessed as diffuse inhibitory zone at concentration of 2 mM in volume of 2 ul of EtOH measured after 4 days by TLC based direct bioautography assay; assay type: functional, organism-based
How it was run: (§1)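 Direct TLC bioautography on silica plates against Colletotrichum species. Technical-grade fungicide standards (without formulation) were spotted at 2 µL of 2 mM in 95% ethanol. Inhibitory zone size was read 4 days after treatment. Diffuse zones were taken to mark suppressive activity. Values are means and standard deviations of zone size, with means separated by ANOVA and Fisher's protected LSD (P = 0.05).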

Colletotrichum fragariae [2] = experiment: Antifungal activity against Colletotrichum fragariae assessed as size of growth inhibitory zone at concentration of 2 mM in volume of 2 ul of EtOH measured after 4 days by TLC based direct bioautography assay; assay type: functional; how it was run: as §1
Colletotrichum acutatum [3] = experiment: Antifungal activity against Colletotrichum acutatum assessed as diffuse inhibitory zone at concentration of 2 mM in volume of 2 ul of EtOH measured after 4 days by TLC based direct bioautography assay; assay type: functional, organism-based; how it was run: as §1
Colletotrichum acutatum [4] = experiment: Antifungal activity against Colletotrichum acutatum assessed as size of growth inhibitory zone at concentration of 2 mM in volume of 4 ul of acetone measured after 4 days by TLC based direct bioautography assay; assay type: functional
How it was run: (§2)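 Direct TLC bioautography on silica plates, dose–response from 2 to 12 µL of a 2 mM solution spotted per plate. Benomyl, cyprodinil, azoxystrobin and captan served as standards at 2 µL of 2 mM in ethanol. Inhibitory zone size was measured 4 days after treatment. Experiments were repeated multiple times, and mean zones were compared by ANOVA with Fisher's protected LSD (P 0.05).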

[5] = system: Colletotrichum gloeosporioides; experiment: Antifungal activity against Colletotrichum gloeosporioides assessed as size of growth inhibitory zone at concentration of 2 mM in volume of 4 ul of acetone measured after 4 days by TLC based direct bioautography assay; assay type: functional; how it was run: as §2
Colletotrichum fragariae [6] = experiment: Antifungal activity against Colletotrichum fragariae assessed as size of growth inhibitory zone at concentration of 2 mM in volume of 4 ul of acetone measured after 4 days by TLC based direct bioautography assay; assay type: functional; how it was run: as §2
[7] = system: Colletotrichum gloeosporioides; experiment: Antifungal activity against Colletotrichum gloeosporioides assessed as size of growth inhibitory zone at concentration of 2 mM in volume of 10 ul of acetone measured after 4 days by TLC based direct bioautography assay; assay type: functional; how it was run: as §2
[8] = system: Colletotrichum gloeosporioides; experiment: Antifungal activity against Colletotrichum gloeosporioides assessed as size of growth inhibitory zone at concentration of 2 mM in volume of 8 ul of acetone measured after 4 days by TLC based direct bioautography assay; assay type: functional; how it was run: as §2
[9] = system: Colletotrichum gloeosporioides; experiment: Antifungal activity against Colletotrichum gloeosporioides assessed as size of growth inhibitory zone at concentration of 2 mM in volume of 6 ul of acetone measured after 4 days by TLC based direct bioautography assay; assay type: functional; how it was run: as §2
[10] = system: Colletotrichum gloeosporioides; experiment: Antifungal activity against Colletotrichum gloeosporioides assessed as size of growth inhibitory zone at concentration of 2 mM in volume of 2 ul of acetone measured after 4 days by TLC based direct bioautography assay; assay type: functional; how it was run: as §2
Colletotrichum fragariae [11] = experiment: Antifungal activity against Colletotrichum fragariae assessed as size of growth inhibitory zone at concentration of 2 mM in volume of 12 ul of acetone measured after 4 days by TLC based direct bioautography assay; assay type: functional; how it was run: as §2
Colletotrichum fragariae [12] = experiment: Antifungal activity against Colletotrichum fragariae assessed as size of growth inhibitory zone at concentration of 2 mM in volume of 10 ul of acetone measured after 4 days by TLC based direct bioautography assay; assay type: functional; how it was run: as §2
Colletotrichum fragariae [13] = experiment: Antifungal activity against Colletotrichum fragariae assessed as size of growth inhibitory zone at concentration of 2 mM in volume of 8 ul of acetone measured after 4 days by TLC based direct bioautography assay; assay type: functional; how it was run: as §2
Colletotrichum fragariae [14] = experiment: Antifungal activity against Colletotrichum fragariae assessed as size of growth inhibitory zone at concentration of 2 mM in volume of 6 ul of acetone measured after 4 days by TLC based direct bioautography assay; assay type: functional; how it was run: as §2
Colletotrichum fragariae [15] = experiment: Antifungal activity against Colletotrichum fragariae assessed as size of growth inhibitory zone at concentration of 2 mM in volume of 2 ul of acetone measured after 4 days by TLC based direct bioautography assay; assay type: functional; how it was run: as §2
Colletotrichum acutatum [16] = experiment: Antifungal activity against Colletotrichum acutatum assessed as size of growth inhibitory zone at concentration of 2 mM in volume of 12 ul of acetone measured after 4 days by TLC based direct bioautography assay; assay type: functional; how it was run: as §2
Colletotrichum acutatum [17] = experiment: Antifungal activity against Colletotrichum acutatum assessed as size of growth inhibitory zone at concentration of 2 mM in volume of 10 ul of acetone measured after 4 days by TLC based direct bioautography assay; assay type: functional; how it was run: as §2
Colletotrichum acutatum [18] = experiment: Antifungal activity against Colletotrichum acutatum assessed as size of growth inhibitory zone at concentration of 2 mM in volume of 8 ul of acetone measured after 4 days by TLC based direct bioautography assay; assay type: functional; how it was run: as §2
Colletotrichum acutatum [19] = experiment: Antifungal activity against Colletotrichum acutatum assessed as size of growth inhibitory zone at concentration of 2 mM in volume of 6 ul of acetone measured after 4 days by TLC based direct bioautography assay; assay type: functional; how it was run: as §2
Colletotrichum acutatum [20] = experiment: Antifungal activity against Colletotrichum acutatum assessed as size of growth inhibitory zone at concentration of 2 mM in volume of 2 ul of acetone measured after 4 days by TLC based direct bioautography assay; assay type: functional; how it was run: as §2
Fusarium oxysporum = experiment: Antifungal activity against Fusarium oxysporum assessed as growth inhibition at 0.3 to 30 uM after 72 hr by 96-well microdilution broth assay; assay type: functional, organism-based
How it was run: (§3)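 96-well microdilution broth dose–response. Final treatment concentrations were 0.3, 3.0 and 30.0 µM, alongside an azoxystrobin fungicide standard. Plates were lidded and incubated in a growth chamber, and growth was read as absorbance at 620 nm. Each concentration was run in duplicate, with three independent experiments. Results are reported as mean growth inhibition with standard errors for each fungus and dose.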

Phomopsis obscurans = experiment: Antifungal activity against Phomopsis obscurans assessed as growth inhibition at 0.3 to 30 uM after 72 hr by 96-well microdilution broth assay; assay type: functional, organism-based; conditions: Paraphomopsis obscurans; how it was run: as §3
[21] = system: Colletotrichum gloeosporioides; experiment: Antifungal activity against Colletotrichum gloeosporioides assessed as growth inhibition at 0.3 to 30 uM after 72 hr by 96-well microdilution broth assay; assay type: functional, organism-based; how it was run: as §3
Colletotrichum fragariae [22] = experiment: Antifungal activity against Colletotrichum fragariae assessed as growth inhibition at 0.3 to 30 uM after 72 hr by 96-well microdilution broth assay; assay type: functional, organism-based; how it was run: as §3
Colletotrichum acutatum [23] = experiment: Antifungal activity against Colletotrichum acutatum assessed as growth inhibition at 0.3 to 30 uM after 72 hr by 96-well microdilution broth assay; assay type: functional, organism-based; how it was run: as §3
Botrytis cinerea [24] = experiment: Antifungal activity against Botryotinia fuckeliana assessed as growth inhibition at 3.0 uM after 72 hr by 96-well microdilution broth assay; assay type: functional; conditions: read-out: GI; how it was run: as §3
Botrytis cinerea [25] = experiment: Antifungal activity against Botryotinia fuckeliana assessed as growth inhibition at 0.3 uM after 72 hr by 96-well microdilution broth assay; assay type: functional; conditions: read-out: GI; how it was run: as §3
[26] = system: Colletotrichum gloeosporioides; experiment: Antifungal activity against Colletotrichum gloeosporioides assessed as size of growth inhibitory zone at concentration of 2 mM in volume of 12 ul of acetone measured after 4 days by TLC based direct bioautography assay; assay type: functional; how it was run: as §2
[27] = system: Colletotrichum gloeosporioides; experiment: Antifungal activity against Colletotrichum gloeosporioides assessed as size of growth inhibitory zone at concentration of 2 mM in volume of 2 ul of EtOH measured after 4 days by TLC based direct bioautography assay; assay type: functional; how it was run: as §1
Colletotrichum acutatum [28] = experiment: Antifungal activity against Colletotrichum acutatum assessed as size of growth inhibitory zone at concentration of 2 mM in volume of 2 ul of EtOH measured after 4 days by TLC based direct bioautography assay; assay type: functional; how it was run: as §1
Botrytis cinerea [29] = experiment: Antifungal activity against Botryotinia fuckeliana assessed as growth inhibition at 30 uM by 96-well microdilution broth assay; assay type: functional; conditions: read-out: GI; how it was run: as §3

CO/C=C(/C(=O)OC)c1ccccc1Oc1cc(Oc2ccccc2C#N)ncn1 [AZOXYSTROBIN]
inhibition [1]: Active
Activity (Colletotrichum fragariae [2]): 23 mm
inhibition (Colletotrichum acutatum [3]): Active

C=C1C=CC(C(C)C)CC1 (stereo not drawn) [BETA-PHELLANDRENE]
Activity (Colletotrichum acutatum [4]): 0 mm
Activity [5]: 0 mm
Activity (Colletotrichum fragariae [6]): 0 mm

CC(C)=CCC[C@](C)(O)[C@@H]1CC=C(C)CC1 (relative stereo) [LEVOMENOL]
Activity [7]: 9 mm
Activity [8]: 8 mm
Activity [9]: 7.5 mm
Activity [10]: 5 mm
Activity (Colletotrichum fragariae [11]): 11.5 mm
Activity (Colletotrichum fragariae [12]): 9.5 mm
Activity (Colletotrichum acutatum [4]): 8 mm
Activity (Colletotrichum fragariae [13]): 8 mm
Activity (Colletotrichum fragariae [14]): 7 mm
Activity (Colletotrichum fragariae [15]): 5 mm
Activity (Colletotrichum acutatum [16]): 11 mm
Activity (Colletotrichum acutatum [17]): 9.5 mm
Activity (Colletotrichum acutatum [18]): 7.5 mm
Activity (Colletotrichum acutatum [19]): 7.5 mm
Activity (Colletotrichum acutatum [20]): 5.5 mm
Activity [5]: 5.5 mm
Activity (Colletotrichum fragariae [6]): 6.5 mm
growth inhibition (GI) (Fusarium oxysporum): inactive
growth inhibition (GI) (Phomopsis obscurans): inactive
growth inhibition (GI) [21]: inactive
growth inhibition (GI) (Colletotrichum fragariae [22]): inactive
growth inhibition (GI) (Colletotrichum acutatum [23]): inactive
inhibition of growth at 3 µM (Botrytis cinerea [24]): 47.3%
inhibition of growth at 0.3 µM (Botrytis cinerea [25]): 46.5%
Activity [26]: 11.5 mm

Cc1cc(C2CC2)nc(Nc2ccccc2)n1 [CYPRODINIL]
inhibition [1]: Active
Activity (Colletotrichum fragariae [2]): 23 mm
inhibition (Colletotrichum acutatum [3]): Active

CCCCCCCCCCCCCCCC(=O)O [PALMITIC ACID]
Activity (Colletotrichum acutatum [4]): 0 mm
Activity [5]: 0 mm
Activity (Colletotrichum fragariae [6]): 0 mm

CCCCNC(=O)n1c(NC(=O)OC)nc2ccccc21 [BENOMYL]
inhibition [1]: Active
Activity (Colletotrichum fragariae [2]): 21.3 mm
inhibition (Colletotrichum acutatum [3]): Active

C=C1CCC[C@]2(C)CC[C@@H](C(C)(C)O)C[C@@H]12 [BETA-EUDESMOL]
Activity (Colletotrichum acutatum [4]): 0 mm
Activity [5]: 0 mm
Activity (Colletotrichum fragariae [6]): 0 mm

O=C1C2CC=CCC2C(=O)N1SC(Cl)(Cl)Cl (stereo not given) [CAPTAN]
Activity [27]: 18.9 mm
Activity (Colletotrichum fragariae [2]): 15 mm
Activity (Colletotrichum acutatum [28]): 11.5 mm

C=C1CCC2CC1C2(C)C (stereo not drawn) [BETA-PINENE]
Activity (Colletotrichum acutatum [4]): 0 mm
Activity [5]: 0 mm
Activity (Colletotrichum fragariae [6]): 0 mm

Cc1ccc(C(C)C)cc1O [CARVACROL]
inhibition of growth at 30 µM (Botrytis cinerea [29]): 36.9%
